Changes are numbered by the printed parent chain. In brackets after ≈: the same amount, converted by molar mass.
What was measured:
[1] = AUC (0 to infinity) in mouse at 3 mg/kg, po by LC-MS method; type: ADME, organism-based; design: dose 3 mg/kg, route oral, time infinity; conditions: in vivo
Summary of the method: (§1)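 Single dose, 3 mg/kg, in mouse or rat. IV vehicle: DMSO:Tween 80:PEG-400:D5W 2:5:20:73 (v/v). PO vehicle: Phosol 53 MCT:PEG-400:Poloxamer 124:Cremophor RH40 40:20:20:20 (w/w). Acetonitrile protein precipitation, then LC-MS/MS in negative-ion MRM against an internal standard; LOQ ~20 ng/mL.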

[2] = Lipophilicity, log D of the compound by HPLC method; type: physicochemical
[3] = Intrinsic clearance in rat microsomes; type: ADME, Microsome
[4] = Permeability of the compound by PAMPA; type: ADME; conditions: read-out: permeability
[5] = Solubility of the compound by CLND method; type: physicochemical
[6] = Intrinsic clearance in human microsomes; type: ADME, Microsome
[7] = system: T1, Nonstructural protein 5A (Hepatitis C virus), Q5L478 [Y93H]; test: Inhibition of NS5A Y93H mutant in HuH7 cell infected HCV genotype 1b Con1 assessed as decrease in viral replication after 4 days by luciferase reporter gene assay relative to wild type protein; conditions: Hepatitis C virus (isolate Con1)
T1 sequence (whole entry): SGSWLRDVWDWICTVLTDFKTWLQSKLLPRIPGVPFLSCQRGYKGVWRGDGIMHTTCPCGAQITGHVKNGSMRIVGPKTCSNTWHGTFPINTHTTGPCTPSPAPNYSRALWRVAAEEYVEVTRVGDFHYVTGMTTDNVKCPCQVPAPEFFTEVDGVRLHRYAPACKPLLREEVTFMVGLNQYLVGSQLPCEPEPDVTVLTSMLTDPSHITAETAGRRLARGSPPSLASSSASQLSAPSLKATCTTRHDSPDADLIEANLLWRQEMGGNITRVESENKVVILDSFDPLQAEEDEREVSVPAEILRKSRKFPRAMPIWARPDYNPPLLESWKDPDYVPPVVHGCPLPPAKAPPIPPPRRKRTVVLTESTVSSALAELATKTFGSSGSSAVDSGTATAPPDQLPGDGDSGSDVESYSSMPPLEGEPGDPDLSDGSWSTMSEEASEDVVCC
Summary of the method: (§2)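 Stable subgenomic luciferase replicons in Huh-7 cells: genotype 1b-Con1 carrying NS5A Y93H or Y93N, tested alongside the wild-type replicon. Cells are incubated 4 days with compound in DMEM with 5% FBS. Luciferase read-out, EC50 from a 4-parameter logistic fit, expressed as fold change versus wild type.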

[8] = system: T2, Nonstructural protein 5A (Hepatitis C virus), Q5L478 [Y93N]; test: Inhibition of NS5A Y93N mutant in HuH7 cell infected HCV genotype 1a H77 assessed as decrease in viral replication after 4 days by luciferase reporter gene assay relative to wild type protein; conditions: Hepatitis C virus (isolate H77)
T2 sequence (whole entry): T1 sequence (whole entry) with H93N
Summary of the method: (§3)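 Stable subgenomic luciferase replicons in Huh-7 cells: genotype 1a-H77 carrying NS5A substitutions M28T, Q30E, Q30R, Y93C, Y93H or Y93N, tested alongside the wild-type replicon. Cells are incubated 4 days with compound in DMEM with 5% FBS. Luciferase read-out, EC50 by 4-parameter logistic fit, and fold change versus wild type.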

[9] = Oral bioavailability in mouse at 3 mg/kg by LC-MS method; type: ADME, organism-based; conditions: in vivo; summary of the method: as §1
[10] = Drug level in mouse at 3 mg/kg, po at 24 hrs by LC-MS method; type: ADME, organism-based; conditions: in vivo, read-out: Drug uptake; summary of the method: as §1
[11] = Plasma clearance in mouse at 3 mg/kg, iv by LC-MS method; type: ADME, organism-based; summary of the method: as §1
[12] = Volume of distribution at steady state in mouse at 3 mg/kg, iv by LC-MS method; type: ADME, organism-based; conditions: in vivo, read-out: Vdss
Summary of the method: (§4)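 Mice received a single 3 mg/kg IV dose in 2:5:20:73 (v/v) DMSO:Tween 80:PEG-400:D5W. Heparinized plasma taken at 0.1, 0.25, 0.5, 1, 2, 4, 6, 9, 12 and 24 h. Samples precipitated with acetonitrile and assayed by negative-ion MRM LC-MS. Quantified by unweighted linear regression of parent/internal-standard area ratio against spiked standards; LOQ ~20 ng/mL.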

[13] = system: T1, Nonstructural protein 5A (Hepatitis C virus), Q5L478 [Y93H]; test: Inhibition of NS5A Y93H mutant in HuH7 cell infected HCV genotype 1a H77 assessed as decrease in viral replication after 4 days by luciferase reporter gene assay relative to wild type protein; conditions: Hepatitis C virus (isolate H77); summary of the method: as §3
[14] = Half life in mouse at 3 mg/kg, po by LC-MS method; type: ADME, organism-based; conditions: in vivo; summary of the method: as §1
[15] = target: T3, Nonstructural protein 5A (Hepatitis C virus) (UniProt Q5L478); test: Inhibition of NS5A M28T mutant in HuH7 cell infected HCV genotype 1a H77 assessed as decrease in viral replication after 4 days by luciferase reporter gene assay relative to wild type protein; conditions: Hepatitis C virus (isolate H77); summary of the method: as §3
T3 sequence (whole entry): T1 sequence (whole entry) with H93Y

[16] = Cmax in mouse at 3 mg/kg, po by LC-MS method; type: ADME, organism-based; design: dose 3 mg/kg, route oral; conditions: in vivo; summary of the method: as §1
[17] = system: T4, Nonstructural protein 5A (Hepatitis C virus), Q5L478 [Y93C]; test: Inhibition of NS5A Y93C mutant in HuH7 cell infected HCV genotype 1a H77 assessed as decrease in viral replication after 4 days by luciferase reporter gene assay relative to wild type protein; conditions: Hepatitis C virus (isolate H77); summary of the method: as §3
T4 sequence (whole entry): T1 sequence (whole entry) with H93C

[18] = Volume of distribution at steady state during terminal phase in mouse at 3 mg/kg, iv by LC-MS method; type: ADME, organism-based; conditions: in vivo, read-out: Vbeta; summary of the method: as §4
[19] = target: T3, Nonstructural protein 5A (Hepatitis C virus); test: Inhibition of NS5A Q30R mutant in HuH7 cell infected HCV genotype 1a H77 assessed as decrease in viral replication after 4 days by luciferase reporter gene assay relative to wild type protein; conditions: Hepatitis C virus (isolate H77); summary of the method: as §3
[20] = AUC (0 to infinity) in mouse at 3 mg/kg, iv by LC-MS method; type: ADME, organism-based; design: dose 3 mg/kg, route intravenous, time infinity; conditions: in vivo; summary of the method: as §1
[21] = Tmax in mouse at 3 mg/kg, po by LC-MS method; type: ADME, organism-based; conditions: in vivo
[22] = Half life in mouse at 3 mg/kg, iv by LC-MS method; type: ADME, organism-based; conditions: in vivo; summary of the method: as §1
[23] = system: T2, Nonstructural protein 5A (Hepatitis C virus), Q5L478 [Y93N]; test: Inhibition of NS5A Y93N mutant in HuH7 cell infected HCV genotype 1b Con1 assessed as decrease in viral replication after 4 days by luciferase reporter gene assay relative to wild type protein; conditions: Hepatitis C virus (isolate Con1); summary of the method: as §2
[24] = target: T3, Nonstructural protein 5A (Hepatitis C virus); test: Inhibition of NS5A Q30E mutant in HuH7 cell infected HCV genotype 1a H77 assessed as decrease in viral replication after 4 days by luciferase reporter gene assay relative to wild type protein; conditions: Hepatitis C virus (isolate H77); summary of the method: as §3

SMILES | AUC(0-inf) [1] [ng·h/mL] | logD [2] | CLint scaled [3] [mL/min/kg] | Papp [4] [×10⁻⁶ cm/s] | solubility kinetic [5] [µM] | CLint scaled [6] [mL/min/kg] | fold change (FC) [7] | fold change (FC) [8] | concentration at 24 h [10] [nM] | fold change (FC) [13] | fold change (FC) [15] | Cmax [16] [nM] | fold change (FC) [17] | fold change (FC) [19] | Tmax [21] [h] | also measured
COC(=O)N[C@H](C(=O)N1CCC[C@H]1c1nc2ccc([C@H]3CC[C@H](c4ccc5nc([C@@H]6CCCN6C(=O)[C@@H](NC(=O)OC)C(C)C)[nH]c5c4)N3c3ccc(N4CCOCC4)cc3)cc2[nH]1)C(C)C | 2 | 3.2 | 108 | 0.73 | 14.2 (≈ 13 µg/mL) | 113 | – | – | – | – | – | – | – | – | – | –
COC(=O)N[C@H](C(=O)N1CCC[C@H]1C(=O)Nc1ccc([C@@H]2CC[C@@H](c3ccc(NC(=O)[C@@H]4CCCN4C(=O)[C@@H](NC(=O)OC)C(C)C)cc3)N2c2ccc(C(C)(C)C)cc2)cc1)C(C)C [OMBITASVIR] | 11000 | – | – | – | – | – | 77 | 66700 | 205 | 41400 | 8960 | 636 | 1680 | 800 | 7 | bioavailability [9]: 41.7%; clearance [11]: 1.83 mL/min/kg; Vd [12]: 1.67 L/kg; half-life [14]: 11.7 h; Vd [18]: 1.8 L/kg; AUC(0-inf) [20]: 26400 ng·h/mL; half-life [22]: 11 h
COC(=O)N[C@H](C(=O)N1CCC[C@H]1c1nc2cc(F)c([C@H]3CC[C@H](c4cc5[nH]c([C@@H]6CCCN6C(=O)[C@@H](NC(=O)OC)C(C)C)nc5cc4F)N3c3cc(F)c(N4CCC(c5ccc(F)cc5)CC4)c(F)c3)cc2[nH]1)C(C)C | 26100 | – | – | – | – | – | – | – | 1710 | – | – | 1710 | – | – | 24 | –
COC(=O)N[C@H](C(=O)N1CCC[C@H]1c1nc2ccc([C@H]3CC[C@H](c4ccc5nc([C@@H]6CCCN6C(=O)[C@@H](NC(=O)OC)C(C)C)[nH]c5c4)N3c3cc(Cl)c(N4CCCCC4)c(Cl)c3)cc2[nH]1)C(C)C | 960 | 5.9 | 50 | 0.03 | < 0.6 | < 25 | – | – | – | – | – | – | – | – | – | –
COC(=O)N[C@H](C(=O)N1CCC[C@H]1c1nc2cc([C@H]3CC[C@H](c4cc5nc([C@@H]6CCCN6C(=O)[C@@H](NC(=O)OC)C(C)C)[nH]c5cc4F)N3c3cc(F)c(N4CCC(c5ccccc5)CC4)c(F)c3)c(F)cc2[nH]1)C(C)C | 14000 | – | – | – | – | – | – | – | 754 | – | – | 754 | – | – | 24 | –
COC(=O)N[C@H](C(=O)N1CCC[C@H]1c1nc2ccc([C@H]3CC[C@H](c4ccc5nc([C@@H]6CCCN6C(=O)[C@@H](NC(=O)OC)C(C)C)[nH]c5c4)N3c3cc(F)c(N4CCC(c5ccccc5)CC4)c(F)c3)cc2[nH]1)C(C)C | – | – | – | – | – | – | 1 | 145 | – | 72 | 3 | – | 6 | 7 | – | fold change (FC) [23]: 1; fold change (FC) [24]: 69
COC(=O)N[C@H](C(=O)N1CCC[C@H]1c1nc2ccc([C@H]3CC[C@H](c4ccc5nc([C@@H]6CCCN6C(=O)[C@@H](NC(=O)OC)C(C)C)[nH]c5c4)N3c3ccc(N4CCCCC4)c(F)c3)cc2[nH]1)C(C)C | 2000 | 4.7 | 162 | 0.01 | 2.5 (≈ 2.33 µg/mL) | 140 | – | – | – | – | – | – | – | – | – | –
COC(=O)N[C@H](C(=O)N1CCC[C@H]1c1nc2cc(F)c([C@H]3CC[C@H](c4cc5[nH]c([C@@H]6CCCN6C(=O)[C@@H](NC(=O)OC)C(C)C)nc5cc4F)N3c3cc(F)c(N4CCC(c5ccccc5)CC4)c(F)c3)cc2[nH]1)C(C)C | – | – | – | – | – | – | 1 | 50 | – | 49 | 1 | – | 6 | 2 | – | fold change (FC) [23]: 1; fold change (FC) [24]: 12

— ChEMBL document CHEMBL4177761, “Highlights of the Structure-Activity Relationships of Benzimidazole Linked Pyrrolidines Leading to the Discovery of the Hepatitis C Virus NS5A Inhibitor Pibrentasvir (ABT-530)” (J Med Chem, 2018)
